Reference: ChEMBL document CHEMBL5331142, “Novel 1,4-Dihydropyridines as Specific Binders and Activators of SIRT3 Impair Cell Viability and Clonogenicity and Downregulate Hypoxia-Induced Targets in Cancer Cells” (J Med Chem, 2023)
Calls of active or inactive are those of the source. The rule behind the calls is not given here.

Tests used:
CAL-62 [1] = assay: Inhibition of clonogenicity in human CAL-62 cells incubated for 48 hrs under hypoxia condition by crystal violet staining based assay; type: functional, cell-based; details: CAL-62, 48 h
In short: (§1)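 Dose range 1–50 μM for 48 h under CoCl2 (200 μM) hypoxia. 500 surviving cells replated and grown about 7 days (CAL-62) or 10 days (MDA-MB-231). Crystal violet colony counts used to derive IC50/EC50. Three independent experiments.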

MDA-MB-231 [2] = assay: Inhibition of clonogenicity in human MDA-MB-231 cells incubated for 48 hrs under hypoxia condition by crystal violet staining based assay; type: functional, cell-based; details: MDA-MB-231, 48 h; in short: as §1
[3] = biological target: T1, NAD-dependent protein deacetylase sirtuin-3, mitochondrial (Homo sapiens) (UniProt Q9NTG7); assay: Activation of human SIRT3 overexpressing in human MDA-MB-231 cells assessed as increase in acK122-MnSOD deacetylation level at 50 uM incubated for 4 hrs by Western blot analysis assay; type: cell-based; details: filed as activator
T1 sequence (whole entry): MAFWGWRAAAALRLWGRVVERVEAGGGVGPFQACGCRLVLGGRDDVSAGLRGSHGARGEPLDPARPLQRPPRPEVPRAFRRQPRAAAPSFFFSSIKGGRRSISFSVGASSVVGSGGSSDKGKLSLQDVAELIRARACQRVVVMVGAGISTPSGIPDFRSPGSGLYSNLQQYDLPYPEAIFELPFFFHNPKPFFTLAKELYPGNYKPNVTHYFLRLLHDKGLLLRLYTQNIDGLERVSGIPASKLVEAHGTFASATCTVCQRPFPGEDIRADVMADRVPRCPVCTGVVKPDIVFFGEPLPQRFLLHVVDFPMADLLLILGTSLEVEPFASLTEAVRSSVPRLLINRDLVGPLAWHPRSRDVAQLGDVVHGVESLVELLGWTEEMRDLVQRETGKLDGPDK
In short: (§2)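 CAL-62 or MDA-MB-231 cells treated 4 h at 50 μM. Lysed in Tris/NaCl/EDTA/Triton buffer with protease and phosphatase inhibitors. 15 or 50 μg protein resolved by SDS-PAGE, immunoblotted for acK68- or acK122-MnSOD and total MnSOD, ECL detection. Densitometric acetyl/total ratio. SIRT3 inhibitor 3-TYP (1 μM) used as control.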

CAL-62 [4] = assay: Downregulation of HIF1alpha expression in human CAL-62 cells at 50 uM incubated for 48 hrs under hypoxia condition by Western blot analysis; type: functional, cell-based
In short: (§3)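 CAL-62 or MDA-MB-231 cells made hypoxic with 200 μM CoCl2 for 24 h, then treated with 50 μM compound for 48 h with CoCl2 retained. Lysates (15 or 50 μg protein) immunoblotted for HIF-1α, EPAS-1 or CA-IX with ACTB, ECL detection. 3-TYP (1 μM) as control.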

MDA-MB-231 [5] = assay: Inhibition of cell migration in human MDA-MB-231 cells at 50 uM incubated for 48 hrs by scratch assay; type: functional
In short: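 Confluent MDA-MB-231 monolayer shifted to serum-depleted medium and scratched with a pipette tip. Treated with 50 μM compound for 48 h, DMSO as control. Migration imaged by phase contrast at two time points and quantified. Mean ± SEM of three independent experiments.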

HaCaT [6] = assay: Cytotoxicity against human HaCaT cells assessed as reduction in cell viability at 10 to 25 uM incubated for 48 hrs by trypan blue exclusion assay; type: toxicity, cell-based; details: dose 10-25 µM
In short: (§4)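 HaCaT keratinocytes in DMEM with 10% FBS, treated at 5, 10 and 25 μM for 24 and 48 h. Viability and death scored by trypan blue hemocytometer counting. Three independent experiments.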

[7] = biological target: T1, NAD-dependent protein deacetylase sirtuin-3, mitochondrial (Homo sapiens); assay: Activation of human SIRT3 overexpressing in human MDA-MB-231 cells assessed as increase in acK122-MnSOD deacetylation level at 10 uM incubated for 4 hrs by Western blot analysis assay; type: cell-based; details: filed as activator
In short: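 MDA-MB-231 cells treated 4 h at 10 μM, lysed, and immunoblotted for acK122-MnSOD and total MnSOD. Densitometric ratio.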

MDA-MB-231 [8] = assay: Downregulation of ZEB1 gene expression in human MDA-MB-231 cells at 50 uM incubated for 48 hrs by qRT-PCR analysis; type: functional, cell-based
In short: (§5)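 MDA-MB-231 cells treated with 50 μM compound for 48 h under normoxia, DMSO vehicle control. qRT-PCR quantified by the 2(−ΔCt) method as fold of control, mean ± SEM. Three independent experiments.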

[9] = biological target: T1, NAD-dependent protein deacetylase sirtuin-3, mitochondrial (Homo sapiens); assay: Activation of human SIRT3 overexpressing in human MDA-MB-231 cells assessed as increase in acK68-MnSOD deacetylation level at 50 uM incubated for 4 hrs by Western blot analysis assay; type: cell-based; details: filed as activator; in short: as §2
MDA-MB-231 [10] = assay: Downregulation of SLUG gene expression in human MDA-MB-231 cells at 50 uM incubated for 48 hrs by qRT-PCR analysis; type: functional, cell-based; in short: as §5
CAL-62 [11] = assay: Inhibition of clonogenicity in human CAL-62 cells at 50 uM incubated for 24 to 48 hrs under hypoxia condition by crystal violet staining based assay; type: functional; details: time 24-48 hrs
In short: (§6)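 CAL-62 cells at 80–90% confluence treated with 50 μM compound for 24 or 48 h, in normoxia or with 200 μM CoCl2 (hypoxia). 500 cells replated per 100 mm dish and grown about 7 days. Colonies fixed in 4% formaldehyde, stained with 0.5% crystal violet, and counted.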

[12] = biological target: T1, NAD-dependent protein deacetylase sirtuin-3, mitochondrial (Homo sapiens); assay: Activation of human SIRT3 overexpressing in human CAL-62 cells assessed as increase in acK68-MnSOD deacetylation level at 50 uM incubated for 4 hrs by Western blot analysis assay; type: cell-based; details: filed as activator; in short: as §2
CAL-62 [13] = assay: Downregulation of CA-IX expression in human CAL-62 cells at 50 uM incubated for 48 hrs under hypoxia condition by Western blot analysis; type: functional, cell-based; in short: as §3
MDA-MB-231 [14] = assay: Induction of cell death in human MDA-MB-231 cells incubated for 48 hrs under hypoxia condition by trypan blue exclusion assay; type: functional, cell-based; details: MDA-MB-231, 48 h
In short: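 MDA-MB-231 cells treated at 1–50 μM for 48 h under 200 μM CoCl2 hypoxia. Dead cells scored by trypan blue on a hemocytometer, EC50 derived. Three independent experiments.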

CAL-62 [15] = assay: Inhibition of clonogenicity in human CAL-62 cells at 50 uM incubated for 24 to 48 hrs under normoxia condition by crystal violet staining based assay; type: functional; details: time 24-48 hrs; in short: as §6
[16] = biological target: T1, NAD-dependent protein deacetylase sirtuin-3, mitochondrial (Homo sapiens); assay: Activation of human SIRT3 overexpressing in human CAL-62 cells assessed as increase in acK122-MnSOD deacetylation level at 50 uM incubated for 4 hrs by Western blot analysis assay; type: cell-based; details: filed as activator; in short: as §2
MDA-MB-231 [17] = assay: Downregulation of CA-IX expression in human MDA-MB-231 cells at 50 uM incubated for 48 hrs under hypoxia condition by Western blot analysis; type: functional, cell-based; in short: as §3
HaCaT [18] = assay: Cytotoxicity against human HaCaT cells assessed as reduction in cell viability at 5 to 25 uM incubated for 24 to 48 hrs by trypan blue exclusion assay; type: toxicity, cell-based; details: dose lower 5 µM, time lower 24 hrs, dose upper 25 µM, time upper 48 hrs; in short: as §4

IC50 (CAL-62 [1]) [µM] | IC50 (MDA-MB-231 [2]) [µM] | Activity [3] | Activity [7] | Activity [9] | Activity [12] | Activity [16] | Compound | Activity (CAL-62 [4]) | inhibition at 50 µM (MDA-MB-231 [5]) [%] | Activity (HaCaT [6]) | Activity (MDA-MB-231 [8]) | Activity (MDA-MB-231 [10]) | inhibition at 50 µM (CAL-62 [11]) [%] | Activity (CAL-62 [13]) | EC50 (MDA-MB-231 [14]) [µM] | inhibition at 50 µM (CAL-62 [15]) [%] | Activity (MDA-MB-231 [17]) | Activity (HaCaT [18])
5.43 | 3.19 | Active | Active | Active | Active | Active | CCOC(=O)C1=CN(C(=O)c2cc(OC)cc(OC)c2)C=C(C(=O)OCC)C1c1ccccc1 | Active | > 75 | Non-Toxic | Active | inactive | 68 | Active | 10.7 | 68 | Active | 
 |  |  |  |  |  |  | CCOC(=O)C1=CN(C(=O)c2ccc(OC)c(OC)c2)C=C(C(=O)OCC)C1c1ccccc1 |  |  |  |  |  |  |  |  |  |  | Non-Toxic
